Experimental data as given in ChEMBL document CHEMBL1143242, “Specific small-molecule activator of Aurora kinase A induces autophosphorylation in a cell-free system” (J Med Chem, 2008).
Activity calls are given as the source filed them. No cut-off for these calls is given here.

Columns and labels:
[1] = target: T1, Aurora kinase A (Homo sapiens) (UniProt O14965); assay: Binding affinity to human AURA expressed in baculovirus in presence of anacardic acid
T1 sequence (whole entry): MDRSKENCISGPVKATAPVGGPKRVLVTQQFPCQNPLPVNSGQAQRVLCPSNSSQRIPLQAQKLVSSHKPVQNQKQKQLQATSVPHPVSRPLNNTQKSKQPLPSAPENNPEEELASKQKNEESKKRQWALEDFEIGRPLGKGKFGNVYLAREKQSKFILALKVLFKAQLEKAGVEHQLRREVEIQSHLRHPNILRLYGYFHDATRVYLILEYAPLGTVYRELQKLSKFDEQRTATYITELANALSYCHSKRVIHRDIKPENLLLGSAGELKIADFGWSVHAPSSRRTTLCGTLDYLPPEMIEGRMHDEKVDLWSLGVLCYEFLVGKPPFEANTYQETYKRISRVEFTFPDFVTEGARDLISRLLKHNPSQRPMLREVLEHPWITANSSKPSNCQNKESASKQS
How it was run: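 Baculovirus-expressed, C-terminally His6-tagged AURA purified on Ni-NTA. Intrinsic fluorescence quenching was read at 301 nm (excitation 280 nm), with inner-filter correction. Ka came from double-reciprocal FR and the Chipman method.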

[2] = target: T1, Aurora kinase A (Homo sapiens); assay: Binding affinity to human AURA expressed in baculovirus
How it was run: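 Baculovirus-expressed, C-terminally His6-tagged AURA purified on Ni-NTA. Excitation was at 280 nm and quenching of intrinsic fluorescence was read at 301 nm, with inner-filter correction. FR came from a double-reciprocal plot, and Ka was calculated by the Chipman method.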

[3] = target: T1, Aurora kinase A (Homo sapiens); assay: Binding affinity to human AURA expressed in baculovirus in presence of ATP
[4] = target: T1, Aurora kinase A (Homo sapiens); assay: Activation of human AURA activity expressed in baculovirus cells by time course assay
[5] = target: T1, Aurora kinase A (Homo sapiens); assay: Activation of human AURA autophosphorylation activity
How it was run: (§1)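 Autophosphorylation read from the same gels: 1.5 µg histone H3 with AURA (40 ng) or AURB (120 ng) and [γ-32P]ATP, with or without compound at 25 and 50 µM in DMSO. Reactions precipitated with 25% TCA, resolved on 15% SDS-PAGE, then autoradiographed.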

[6] = target: Aurora kinase B (Homo sapiens) (UniProt Q96GD4); assay: Activation of human AURB autophosphorylation activity; how it was run: as §1
[7] = target: Aurora kinase B (Homo sapiens) (UniProt Q96GD4); assay: Activation of human AURB mediated histone H3 phosphorylation by phosphoimager analyzer
How it was run: (§2)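 Compound (5–50 µM, in DMSO) preincubated 5 min at 30 °C, then [γ-32P]ATP added for 10 min. 25% TCA precipitation, 15% SDS-PAGE, autoradiography; phosphoimager quantitation of relative intensity versus DMSO control.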

[8] = target: T1, Aurora kinase A (Homo sapiens); assay: Activation of human AURA mediated histone H3 phosphorylation by phosphoimager analyzer; how it was run: as §2
[9] = target: T1, Aurora kinase A (Homo sapiens); assay: Activation of human AURA assessed as histone H3 phosphorylation; how it was run: as §2
[10] = substrate: C=CC/C=C\C/C=C\CCCCCCCc1cccc(O)c1C(=O)O; assay: Activity of human AURA expressed in baculovirus at 50 uM by phosphorimager analyzer; how it was run: as §2
[11] = substrate: C=CC/C=C\C/C=C\CCCCCCCc1cccc(O)c1C(=O)O; assay: Ratio of Kcat for human AURA to Km for human AURA
How it was run: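 AURA kinase assay with H3 substrate, with increasing [γ-32P]ATP (2.5–15 µM) in the presence of DMSO or 50 µM compound; 5 min 30 °C preincubation, 10 min reaction, TCA precipitation, PAGE and phosphoimager quantitation. Km, Vmax and kcat fitted from activity against ATP concentration.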

Chain of Aurora kinase B (Homo sapiens) (Q96GD4 whole entry): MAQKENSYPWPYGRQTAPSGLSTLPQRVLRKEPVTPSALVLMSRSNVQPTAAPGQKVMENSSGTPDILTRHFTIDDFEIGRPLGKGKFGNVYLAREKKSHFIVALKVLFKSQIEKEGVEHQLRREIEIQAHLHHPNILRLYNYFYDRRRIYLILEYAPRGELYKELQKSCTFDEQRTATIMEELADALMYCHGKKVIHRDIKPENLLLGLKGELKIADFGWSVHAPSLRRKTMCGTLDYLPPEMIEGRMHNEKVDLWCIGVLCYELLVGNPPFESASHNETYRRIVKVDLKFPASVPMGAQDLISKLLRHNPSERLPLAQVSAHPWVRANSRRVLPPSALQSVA

In the case of `Nc1ncnc2c1ncn2[C@@H]1O[C@H](COP(=O)(O)OP(=O)(O)OP(=O)(O)O)[C@@H](O)[C@H]1O`, the Ka [1] is reported as 27.5 nM⁻¹ and the Ka [2] is reported as 5.7 µM⁻¹.

With `C=CC/C=C\C/C=C\CCCCCCCc1cccc(O)c1C(=O)O` the Ka [3] was 10.1 µM⁻¹, the Activity [4] was “Active” and the Activity [5] was “Active”. For the same molecule, the Activity [6] was “inactive”, the Activity [7] was “inactive” and the Activity [8] was “Active”. For the same molecule, the Activity [9] was “Dose-dependent effect” and the Ka [2] was 5.2 µM⁻¹.

B1: Aurora kinase A (Homo sapiens), O14965 (protein)
chain: MDRSKENCISGPVKATAPVGGPKRVLVTQQFPCQNPLPVNSGQAQRVLCPSNSSQRIPLQAQKLVSSHKPVQNQKQKQLQATSVPHPVSRPLNNTQKSKQPLPSAPENNPEEELASKQKNEESKKRQWALEDFEIGRPLGKGKFGNVYLAREKQSKFILALKVLFKAQLEKAGVEHQLRREVEIQSHLRHPNILRLYGYFHDATRVYLILEYAPLGTVYRELQKLSKFDEQRTATYITELANALSYCHSKRVIHRDIKPENLLLGSAGELKIADFGWSVHAPSSRRTTLCGTLDYLPPEMIEGRMHDEKVDLWSLGVLCYEFLVGKPPFEANTYQETYKRISRVEFTFPDFVTEGARDLISRLLKHNPSQRPMLREVLEHPWITANSSKPSNCQNKESASKQS
B1 showed a Km [10] of 40.2 mM, a Vmax [10] of 62.5 mmol/min/mg and a kcat [10] of 282 s⁻¹. The kcat/Km [11] was 6990 M⁻¹ s⁻¹.
